Results as given in publication PMC10824694 (Blood Advances, 2023).

Experiments:
CAMKIIγ [1] = biological target: T1, CAMKIIγ (Homo sapiens, UniProt Q13555); assay: Cellular thermal shift assay; assay type: cell-based; conditions: H9 cells, 5 μM, 1 hour; vs DMSO
Target sequence in this assay (Q13555 whole entry): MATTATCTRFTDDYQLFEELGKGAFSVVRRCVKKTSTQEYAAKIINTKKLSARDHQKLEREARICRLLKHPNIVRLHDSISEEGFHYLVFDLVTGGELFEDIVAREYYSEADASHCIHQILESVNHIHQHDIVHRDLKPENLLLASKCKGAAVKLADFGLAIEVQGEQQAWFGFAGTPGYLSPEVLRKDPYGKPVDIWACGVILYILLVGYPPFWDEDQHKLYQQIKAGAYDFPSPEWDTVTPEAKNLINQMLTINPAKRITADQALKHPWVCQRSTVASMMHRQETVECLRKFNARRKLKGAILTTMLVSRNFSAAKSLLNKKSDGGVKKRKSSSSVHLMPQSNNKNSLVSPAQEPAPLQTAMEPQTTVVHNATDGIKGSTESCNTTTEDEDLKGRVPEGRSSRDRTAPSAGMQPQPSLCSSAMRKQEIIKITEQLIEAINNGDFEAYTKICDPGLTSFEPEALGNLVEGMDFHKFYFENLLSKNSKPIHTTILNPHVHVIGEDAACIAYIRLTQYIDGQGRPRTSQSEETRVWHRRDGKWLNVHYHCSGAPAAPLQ

CAMKIIγ [2] = biological target: T1, CAMKIIγ; assay: nano-DSF assay with purified CAMKIIγ protein; assay type: binding; conditions: in words
Target sequence in this assay (Q13555 14-272 limits assumed): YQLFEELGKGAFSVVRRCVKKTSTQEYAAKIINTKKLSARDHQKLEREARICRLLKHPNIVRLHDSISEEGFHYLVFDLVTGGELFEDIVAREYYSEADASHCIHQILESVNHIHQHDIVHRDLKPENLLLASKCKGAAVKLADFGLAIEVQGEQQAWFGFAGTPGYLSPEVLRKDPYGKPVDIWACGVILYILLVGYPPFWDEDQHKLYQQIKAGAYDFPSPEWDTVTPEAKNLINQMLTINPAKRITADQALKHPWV

371-kinase panel = assay: Kinome screening, HotSpot assay platform; assay type: biochemical; conditions: 10 μM, panel of 371 kinases
Procedure, shortened: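 The HotSpot platform was run against a 371-kinase panel with test compounds at 1 µM and 10 µM. A hit was a kinase whose activity was inhibited by ≥50%.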

[3] = tested on: H9-derived xenografted tumors; assay: H9 xenograft T-cell lymphoma model in NSG mice; assay type: in vivo, mouse; conditions: oral gavage daily 14 days, BBM 50 mg/kg, PA4 5-15 mg/kg per day
Procedure, shortened: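 Female 8-week-old NSG mice received 5×10^6 H9 cells in PBS subcutaneously in the right flank. At a tumour volume of ~30 mm³ (day 16), mice were randomised into 5 groups (n = 5 each): PBS 100 μL, or test compound in PBS, given daily by oral gavage for 14 days. Body weight and tumours were measured 3 times weekly. Mice were euthanised on day 30.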

[4] = Mouse pharmacokinetics study; assay type: in vivo
Procedure, shortened: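 Plasma concentration–time profiles were obtained after each route. Absolute oral bioavailability was calculated from the IV and oral data.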

RPMI-8226 = assay: cells; assay type: cell-based; conditions: Homo sapiens, RPMI-8226, 72 h
K-562 = assay: cells; assay type: cell-based; conditions: Homo sapiens, K562, 72 h
MOLT-4 = assay: cells; assay type: cell-based; conditions: Homo sapiens, MOLT-4, 72 h
HL-60(TB) = assay: cells; assay type: cell-based; conditions: Homo sapiens, HL-60, 72 h
CCRF-CEM = assay: cells; assay type: cell-based; conditions: Homo sapiens, 72 h
SR = assay: cells; assay type: cell-based; conditions: Homo sapiens, 72 h
A549/ATCC = assay: cells; assay type: cell-based; conditions: Homo sapiens, A549, 72 h
NCI-H460 = assay: cells; assay type: cell-based; conditions: Homo sapiens, NCI-H460, 72 h
EKVX = assay: cells; assay type: cell-based; conditions: Homo sapiens, 72 h
NCI-H522 = assay: cells; assay type: cell-based; conditions: Homo sapiens, NCI-H522, 72 h
HOP-62 = assay: cells; assay type: cell-based; conditions: Homo sapiens, HOP-62, 72 h
NCI-H322M = assay: cells; assay type: cell-based; conditions: Homo sapiens, 72 h
HOP-92 = assay: cells; assay type: cell-based; conditions: Homo sapiens, HOP-92, 72 h
NCI-H23 = assay: cells; assay type: cell-based; conditions: Homo sapiens, NCI-H23, 72 h
NCI-H226 = assay: cells; assay type: cell-based; conditions: Homo sapiens, NCI-H226, 72 h
SW-620 = assay: cells; assay type: cell-based; conditions: Homo sapiens, SW-620, 72 h
HT29 = assay: cells; assay type: cell-based; conditions: Homo sapiens, HT-29, 72 h
KM12 = assay: cells; assay type: cell-based; conditions: Homo sapiens, KM12, 72 h
HCT-116 = assay: cells; assay type: cell-based; conditions: Homo sapiens, HCT-116, 72 h
HCT-15 = assay: cells; assay type: cell-based; conditions: Homo sapiens, HCT-15, 72 h
COLO 205 = assay: cells; assay type: cell-based; conditions: Homo sapiens, COLO 205, 72 h
HCC-2998 = assay: cells; assay type: cell-based; conditions: Homo sapiens, HCC 2998, 72 h
SF-268 = assay: cells; assay type: cell-based; conditions: Homo sapiens, SF-268, 72 h
U251 = assay: cells; assay type: cell-based; conditions: Homo sapiens, U-251, 72 h
SF-295 = assay: cells; assay type: cell-based; conditions: Homo sapiens, SF-295, 72 h
SNB-19 = assay: cells; assay type: cell-based; conditions: Homo sapiens, SNB-19, 72 h
SNB-75 = assay: cells; assay type: cell-based; conditions: Homo sapiens, SNB-75, 72 h
SF-539 = assay: cells; assay type: cell-based; conditions: Homo sapiens, SF-539, 72 h
MALME-3M = assay: cells; assay type: cell-based; conditions: Homo sapiens, 72 h
SK-MEL-2 = assay: cells; assay type: cell-based; conditions: Homo sapiens, SK-MEL-2, 72 h
LOX IMVI = assay: cells; assay type: cell-based; conditions: Homo sapiens, 72 h
SK-MEL-28 = assay: cells; assay type: cell-based; conditions: Homo sapiens, SK-MEL-28, 72 h
SK-MEL-5 = assay: cells; assay type: cell-based; conditions: Homo sapiens, SK-MEL-5, 72 h
M14 = assay: cells; assay type: cell-based; conditions: Homo sapiens, M14, 72 h
MDA-MB-435 = assay: cells; assay type: cell-based; conditions: Homo sapiens, MDA-MB-435, 72 h
UACC-257 = assay: cells; assay type: cell-based; conditions: Homo sapiens, UACC-257, 72 h
UACC-62 = assay: cells; assay type: cell-based; conditions: Homo sapiens, UACC-62, 72 h
NCI/ADR-RES = assay: cells; assay type: cell-based; conditions: Homo sapiens, 72 h
OVCAR-3 = assay: cells; assay type: cell-based; conditions: Homo sapiens, OVCAR-3, 72 h
SK-OV-3 = assay: cells; assay type: cell-based; conditions: Homo sapiens, SK-OV-3, 72 h
OVCAR-4 = assay: cells; assay type: cell-based; conditions: Homo sapiens, OVCAR-4, 72 h
OVCAR-5 = assay: cells; assay type: cell-based; conditions: Homo sapiens, OVCAR-5, 72 h
OVCAR-8 = assay: cells; assay type: cell-based; conditions: Homo sapiens, OVCAR-8, 72 h
ACHN = assay: cells; assay type: cell-based; conditions: Homo sapiens, 72 h
UO-31 = assay: cells; assay type: cell-based; conditions: Homo sapiens, UO-31, 72 h
786-0 = assay: cells; assay type: cell-based; conditions: Homo sapiens, 786-0, 72 h
SN12C = assay: cells; assay type: cell-based; conditions: Homo sapiens, 72 h
CAKI-1 = assay: cells; assay type: cell-based; conditions: Homo sapiens, CAKI-1, 72 h
TK-10 = assay: cells; assay type: cell-based; conditions: Homo sapiens, TK-10, 72 h
RXF 393 = assay: cells; assay type: cell-based; conditions: Homo sapiens, RXF 393, 72 h
A498 = assay: cells; assay type: cell-based; conditions: Homo sapiens, A498, 72 h
PC-3 = assay: cells; assay type: cell-based; conditions: Homo sapiens, PC-3, 72 h
DU-145 = assay: cells; assay type: cell-based; conditions: Homo sapiens, DU-145, 72 h
MCF7 = assay: cells; assay type: cell-based; conditions: Homo sapiens, MCF7, 72 h
HS 578T = assay: cells; assay type: cell-based; conditions: Homo sapiens, 72 h
MDA-MB-468 = assay: cells; assay type: cell-based; conditions: Homo sapiens, MDA-MB-468, 72 h
MDA-MB-231/ATCC = assay: cells; assay type: cell-based; conditions: Homo sapiens, MDA-MB-231, 72 h
BT-549 = assay: cells; assay type: cell-based; conditions: Homo sapiens, BT-549, 72 h
T-47D = assay: cells; assay type: cell-based; conditions: Homo sapiens, T47D, 72 h
FG = assay: cells; assay type: cell-based; conditions: Homo sapiens, 72 h
BxPC3 = assay: cells; assay type: cell-based; conditions: Homo sapiens, BXPC-3, 72 h
Panc1 = assay: cells; assay type: cell-based; conditions: Homo sapiens, PANC-1, 72 h
CaPan2 = assay: cells; assay type: cell-based; conditions: Homo sapiens, Capan-2, 72 h
Rael = assay: cells; assay type: cell-based; conditions: Homo sapiens, 72 h
H9 = assay: cells; assay type: cell-based; conditions: Homo sapiens, H9, 72 h
Namalwa = assay: cells; assay type: cell-based; conditions: Homo sapiens, 72 h
JB6 = assay: cells; assay type: cell-based; conditions: Homo sapiens, JB6, 72 h
DHL6 = assay: cells; assay type: cell-based; conditions: Homo sapiens, 72 h
Mutu = assay: cells; assay type: cell-based; conditions: Homo sapiens, 72 h

Question: With `COc1cc2c3cc1Oc1c(OC)c(OC)cc4c1[C@@H](Cc1ccc(O)c(c1)Oc1ccc(cc1)C[C@@H]3N(C)CC2)N(C)CC4` [BBM, berbamine] as the compound, how does the “CAMKIIγ degradation temperature (CETSA)” value (CAMKIIγ [1]) read?
Answer: did not shift the degradation temperature

Question: And the “change of melting temperature of CAMKIIγ protein” value (CAMKIIγ [2])?
Answer: did not significantly change the melting temperature

Question: And the “number of kinases whose activity was reduced by >50%” value (371-kinase panel)?
Answer: none

Question: And the body weight [3]?
Answer: did not reduce body weight

Question: And the “time detected in blood after oral administration” value ([4]; male Institute of Cancer Research mice)?
Answer: 5 min

Question: What about the “area under the curve” value ([4]; male Institute of Cancer Research mice, plasma) of the same compound?
Answer: 8478 ± 1150

Question: What about the bioavailability ([4]; male, ICR (Institute of Cancer Research), mouse, plasma, po) of the same compound?
Answer: 44.8%

Question: And the IC50 (RPMI-8226)?
Answer: 7.83 µM

Question: What about the IC50 (K-562) of the same compound?
Answer: 5.11 µM

Question: What about the IC50 (MOLT-4) of the same compound?
Answer: 10.7 µM

Question: And the IC50 (HL-60(TB))?
Answer: 5.98 µM

Question: And the IC50 (CCRF-CEM)?
Answer: 11.4 µM

Question: And the IC50 (SR)?
Answer: 5.14 µM

Question: What about the IC50 (A549/ATCC) of the same compound?
Answer: 18.7 µM

Question: What about the IC50 (NCI-H460) of the same compound?
Answer: 20.5 µM

Question: And the IC50 (EKVX)?
Answer: 6.38 µM

Question: And the IC50 (NCI-H522)?
Answer: 21.3 µM

Question: And the IC50 (HOP-62)?
Answer: 23.8 µM

Question: What about the IC50 (NCI-H322M) of the same compound?
Answer: 20 µM

Question: What about the IC50 (HOP-92) of the same compound?
Answer: 12.7 µM

Question: And the IC50 (NCI-H23)?
Answer: 14.9 µM

Question: What about the IC50 (NCI-H226) of the same compound?
Answer: 34.6 µM

Question: What about the IC50 (SW-620) of the same compound?
Answer: 12.4 µM

Question: What about the IC50 (HT29) of the same compound?
Answer: 6.56 µM

Question: What about the IC50 (KM12) of the same compound?
Answer: 17.3 µM

Question: What about the IC50 (HCT-116) of the same compound?
Answer: 10.2 µM

Question: And the IC50 (HCT-15)?
Answer: 11 µM

Question: And the IC50 (COLO 205)?
Answer: 16 µM

Question: And the IC50 (HCC-2998)?
Answer: 5.61 µM

Question: What about the IC50 (SF-268) of the same compound?
Answer: 13.8 µM

Question: And the IC50 (U251)?
Answer: 10.7 µM

Question: And the IC50 (SF-295)?
Answer: 13.3 µM

Question: What about the IC50 (SNB-19) of the same compound?
Answer: 16.2 µM

Question: And the IC50 (SNB-75)?
Answer: 17.6 µM

Question: What about the IC50 (SF-539) of the same compound?
Answer: 5.25 µM

Question: What about the IC50 (MALME-3M) of the same compound?
Answer: 9.82 µM

Question: And the IC50 (SK-MEL-2)?
Answer: 16 µM

Question: What about the IC50 (LOX IMVI) of the same compound?
Answer: 23 µM

Question: What about the IC50 (SK-MEL-28) of the same compound?
Answer: 15.4 µM

Question: And the IC50 (SK-MEL-5)?
Answer: 9.9 µM

Question: And the IC50 (M14)?
Answer: 13.1 µM

Question: And the IC50 (MDA-MB-435)?
Answer: 13.5 µM

Question: What about the IC50 (UACC-257) of the same compound?
Answer: 6.5 µM

Question: What about the IC50 (UACC-62) of the same compound?
Answer: 19.2 µM

Question: What about the IC50 (NCI/ADR-RES) of the same compound?
Answer: 24.8 µM

Question: What about the IC50 (OVCAR-3) of the same compound?
Answer: 12.3 µM

Question: What about the IC50 (SK-OV-3) of the same compound?
Answer: 13.4 µM

Question: And the IC50 (OVCAR-4)?
Answer: 15.1 µM

Question: And the IC50 (OVCAR-5)?
Answer: 9.88 µM

Question: And the IC50 (OVCAR-8)?
Answer: 14.6 µM

Question: And the IC50 (ACHN)?
Answer: 20.8 µM

Question: What about the IC50 (UO-31) of the same compound?
Answer: 9.61 µM

Question: And the IC50 (786-0)?
Answer: 8.48 µM

Question: What about the IC50 (SN12C) of the same compound?
Answer: 41.8 µM

Question: And the IC50 (CAKI-1)?
Answer: 14.2 µM

Question: And the IC50 (TK-10)?
Answer: 35.8 µM

Question: What about the IC50 (RXF 393) of the same compound?
Answer: 16.9 µM

Question: What about the IC50 (A498) of the same compound?
Answer: 6.97 µM

Question: And the IC50 (PC-3)?
Answer: 7.94 µM

Question: And the IC50 (DU-145)?
Answer: 27.7 µM

Question: And the IC50 (MCF7)?
Answer: 9.93 µM

Question: And the IC50 (HS 578T)?
Answer: 12.4 µM

Question: What about the IC50 (MDA-MB-468) of the same compound?
Answer: 10.4 µM

Question: And the IC50 (MDA-MB-231/ATCC)?
Answer: 14.2 µM

Question: And the IC50 (BT-549)?
Answer: 8.64 µM

Question: What about the IC50 (T-47D) of the same compound?
Answer: 15.7 µM

Question: What about the IC50 (FG) of the same compound?
Answer: 32.6 µM

Question: And the IC50 (BxPC3)?
Answer: 31.9 µM

Question: What about the IC50 (Panc1) of the same compound?
Answer: 24.8 µM

Question: What about the IC50 (CaPan2) of the same compound?
Answer: 59.1 µM

Question: What about the IC50 (Rael) of the same compound?
Answer: 5.87 µM

Question: What about the IC50 (H9) of the same compound?
Answer: 4.67 µM

Question: And the IC50 (Namalwa)?
Answer: 20.7 µM

Question: And the IC50 (JB6)?
Answer: 2.12 µM

Question: And the IC50 (DHL6)?
Answer: 15.9 µM

Question: What about the IC50 (Mutu) of the same compound?
Answer: 4.64 µM
